Experiment [1] concerns Schistosoma mansoni. In words: Antischistosomal activity against adult female Schistosoma mansoni assessed as damaged tegument in anterior region at 20 uM incubated for 48 hrs by scanning electron microscopy analysis. It counts as functional, organism-based. Put shortly: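 Adult couples were taken by perfusion into supplemented RPMI, one couple per well, and adapted 2 h at 37°C, 5% CO2. They were exposed to 20 μM GSK343 or 0.1% DMSO for 24 and 48 h. Fixation used modified Karnovsky with osmium post-fix, followed by ethanol dehydration, critical-point drying, gold sputtering and scanning electron microscopy of tegument surfaces.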

Experiment [2] deals with Schistosoma mansoni. In words: Cytotoxicity against juvenile Schistosoma mansoni assessed as decrease in viability at 10 to 20 uM incubated for 48 hrs by CellTiter-Glo Luminescent assay relative to control. Format: functional. The settings on record: dose 10-20 µM. Put shortly: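 Perfused juvenile worms cultured in supplemented RPMI (10% FBS, 37°C, 5% CO2), exposed 24 or 48 h to compound or 0.1% DMSO. Total parasite ATP read by luminescence, given as % of vehicle; three replicate experiments of 10 juveniles each, mean ± SD.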
In general terms: Cellular ATP, detected with luciferase, serves as a proxy for viable cell number.

Experiment [3] concerns Schistosoma mansoni. In words: Antischistosomal activity against Schistosoma mansoni assessed as decreased H3K27me3 level in schistosomula at 20 uM incubated for 48 hrs by Western blotting analysis. Format: functional, organism-based. Put shortly:
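About 10,000 schistosomula were treated 48 h with 20 μM GSK343 or vehicle, then sonicated in Triton X-100 lysis buffer with PMSF and protease inhibitors. Supernatant nuclear extract (BCA-quantified, 10 μg) was run on 15% SDS-PAGE and blotted to nitrocellulose. Blots were probed with mark-specific monoclonal antibodies, then IRDye secondaries; infrared imaging was used and signals were normalized to total H3. t-test.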
On the technique in general: Immunoblotting shows a protein as a band on a membrane.

For experiment [4], the system named is Schistosoma mansoni. Put plainly: Cytotoxicity against Schistosoma mansoni assessed as decrease in viability at 20 uM incubated for 2 days relative to control. The settings on record: time 2 day.

Active and inactive are the calls of the source. The calls are words filed in the database; no cut-off is given here.

As for `CCCc1cc(C)[nH]c(=O)c1CNC(=O)c1cc(-c2ccnc(N3CCN(C)CC3)c2)cc2c1cnn2C(C)C`, the outcome in the experiment on Schistosoma mansoni [1] and in the experiment on Schistosoma mansoni [3] was Active. The Activity with Schistosoma mansoni [2] is given as 20%; in the experiment on Schistosoma mansoni [4], under 20%.

Source of the values: ChEMBL document CHEMBL5715959, “Inhibition of histone methyltransferase EZH2 in Schistosoma mansoni in vitro by GSK343 reduces egg laying and decreases the expression of genes implicated in DNA replication and noncoding RNA metabolism” (2018).
